The values that follow come from ChEMBL document CHEMBL4725463, “Vinyl Sulfone-Based Inhibitors of Nonstructural Protein 2 Block the Replication of Venezuelan Equine Encephalitis Virus” (ACS Med Chem Lett, 2020).

Data set [1] is described as follows: Selectivity index, ratio of CC50 for cytotoxicity against african green monkey Vero cells to EC50 for antiviral activity against Venezuelan equine encephalitis virus Trinidad infected in Vero cells. The following applies: read-out: Ratio CC50/EC50. In kind it is toxicity, cell-based.
Data set [2] is described as follows: Cytotoxicity against mouse N2a cells. In kind it is cell-based.
Data set [3] is described as follows: Selectivity index, ratio of CC50 for cytotoxicity against human HeLa cells to EC50 for antiviral activity against Venezuelan equine encephalitis virus Trinidad infected in HeLa cells. In kind it is toxicity, cell-based. The following applies: read-out: Ratio CC50/EC50.
The nature of data set [4]: Cytotoxicity against mouse cortical neurons. It counts as cell-based, Cortical neurone.
Data set [5] is described as follows: Cytotoxicity against green monkey Vero cells. Conditions: chlorocebus sabaeus. In kind it is cell-based.
Data set [6] relates to Venezuelan equine encephalitis virus. Nature of the data set: Antiviral activity against Venezuelan equine encephalitis virus Trinidad infected in HeLa cells at MOI of 0.1 after 20 hrs by immunostaining based confocal microscopic analysis. It counts as functional, organism-based.
Data set [7] in a line: Selectivity index, ratio of CC50 for cytotoxicity against human BE(2)-M17 cells to EC50 for antiviral activity against Venezuelan equine encephalitis virus TC-83 infected in human BE(2)-M17 cells. The following applies: read-out: Ratio CC50/EC50. In kind it is toxicity, cell-based.
Data set [8] in a line: Cytotoxicity against human SK-N-BE(2)-M17 cells. In kind it is cell-based.
Data set [9] has as its system Venezuelan equine encephalitis virus. Nature of the data set: Antiviral activity against Venezuelan equine encephalitis virus Trinidad infected in Vero cells at MOI of 0.01 after 20 hrs by immunostaining based confocal microscopic analysis. It counts as functional, organism-based.
For data set [10] the test system is unchanged. As to the kind of experiment: Antiviral activity against Venezuelan equine encephalitis virus TC-83 infected in mouse Neuro-2a cells pretreated with compound for 2 hrs followed by viral infection at MOI of 3.5 and measured after 7 hrs by immunostaining based confocal microscopic analysis. In kind it is functional, organism-based. The following applies: strain TC-83, N2a.

Data set [11] can be described thus: Selectivity index, ratio of CC50 for cytotoxicity against mouse cortical neurons to EC50 for antiviral activity against Venezuelan equine encephalitis virus TC-83 infected in mouse cortical neurons. It counts as toxicity. Conditions: read-out: Ratio CC50/EC50.
Data set [12] has as its system Venezuelan equine encephalitis virus. As to the kind of experiment: Antiviral activity against Venezuelan equine encephalitis virus TC-83 infected in human BE(2)-M17 cells pretreated with compound for 2 hrs followed by viral infection at MOI of 1.2 and measured after 7 hrs by immunostaining based confocal microscopic analysis. In kind it is functional, organism-based. The following applies: strain TC-83, SK-N-BE(2)-M17.

Data set [13] shares this test system. Nature of the data set: Antiviral activity against Venezuelan equine encephalitis virus TC-83 infected in mouse cortical neurons at MOI of 0.04 after 20 hrs by immunostaining based confocal microscopic analysis. In kind it is functional, organism-based, Cortical neuron. The following applies: strain TC-83, Cortical neurone.
Data set [14] in a line: Selectivity index, ratio of CC50 for cytotoxicity against mouse Neuro-2a cells to EC50 for antiviral activity against Venezuelan equine encephalitis virus TC-83 infected in mouse Neuro-2a cells. In kind it is toxicity, cell-based. The following applies: read-out: Ratio CC50/EC50.
Data set [15] addresses Polyprotein P1234 (Venezuelan equine encephalitis virus) (UniProt P27282). Nature of the data set: Inhibition of recombinant VEEV nsP2 expressed in Escherichia coli BL21(DE3) using V12 as substrate after 24 hrs by discontinuous gel assay. The essentials: (§1)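 Recombinant tag-free VEEV nsP2 (1 μM) was incubated with the V12 CFP-YFP FRET substrate (10 μM) and compound in 50 mM HEPES pH 7.4 for 24 h at room temperature. Compound was tested at 3.6 to 0.03 μM in 2-fold steps. Uncut and cleaved V12 were resolved on gel, and percentage inhibition was estimated at 0.9 μM.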

For data set [16] the target is unchanged. Nature of the data set: Inhibition of recombinant VEEV nsP2 expressed in Escherichia coli BL21(DE3) using V12 as substrate at 20 uM after 24 hrs by discontinuous gel assay relative to control. The method in brief: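 VEEV nsP2 (1 μM) was exposed to compound at 20 μM in the presence of 10 μM V12 CFP-YFP FRET substrate. Protease inactivation was judged by cleavage of V12.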

Data set [17] has the same target. Nature of the data set: Inhibition of recombinant VEEV nsP2 expressed in Escherichia coli BL21(DE3) using V12 as substrate at 0.9 uM after 24 hrs by discontinuous gel assay relative to control. The essentials:
as §1

Data set [18] concerns Venezuelan equine encephalitis virus. As to the kind of experiment: Antiviral activity against Venezuelan equine encephalitis virus IC-SH3 infected in HeLa cells pretreated with compound for 2 hrs followed by viral infection at MOI of 0.1 and measured after 20 hrs by immunostaining based confocal microscopic analysis. In kind it is functional, organism-based.
A short description of data set [19]: Cytotoxicity against green monkey Vero C1008 cells. In kind it is cell-based. Conditions: chlorocebus sabaeus.
Data set [20] is described as follows: Cytotoxicity against human HeLa cells. In kind it is cell-based.
Data set [21] concerns Venezuelan equine encephalitis virus. As to the kind of experiment: Antiviral activity against Venezuelan equine encephalitis virus IC-SH3 infected in VeroE6 cells pretreated with compound for 2 hrs followed by viral infection at MOI of 0.01 and measured after 20 hrs by immunostaining based confocal microscopic analysis. It counts as functional, organism-based. Conditions: IC-SH3, Vero C1008.

The nature of data set [22]: Selectivity ratio of CC50 for cytotoxicity against human HeLa cells to EC50 for antiviral activity against Venezuelan equine encephalitis virus IC-SH3 infected in HeLa cells. It counts as toxicity, cell-based. The following applies: read-out: Ratio CC50/EC50.
The nature of data set [23]: Selectivity ratio of CC50 for cytotoxicity against green monkey VeroE6 cells to EC50 for antiviral activity against Venezuelan equine encephalitis virus IC-SH3 infected in VeroE6 cells. In kind it is toxicity, cell-based. Conditions: read-out: Ratio CC50/EC50.

Polyprotein P1234 (Venezuelan equine encephalitis virus), sequence (P27282 whole entry): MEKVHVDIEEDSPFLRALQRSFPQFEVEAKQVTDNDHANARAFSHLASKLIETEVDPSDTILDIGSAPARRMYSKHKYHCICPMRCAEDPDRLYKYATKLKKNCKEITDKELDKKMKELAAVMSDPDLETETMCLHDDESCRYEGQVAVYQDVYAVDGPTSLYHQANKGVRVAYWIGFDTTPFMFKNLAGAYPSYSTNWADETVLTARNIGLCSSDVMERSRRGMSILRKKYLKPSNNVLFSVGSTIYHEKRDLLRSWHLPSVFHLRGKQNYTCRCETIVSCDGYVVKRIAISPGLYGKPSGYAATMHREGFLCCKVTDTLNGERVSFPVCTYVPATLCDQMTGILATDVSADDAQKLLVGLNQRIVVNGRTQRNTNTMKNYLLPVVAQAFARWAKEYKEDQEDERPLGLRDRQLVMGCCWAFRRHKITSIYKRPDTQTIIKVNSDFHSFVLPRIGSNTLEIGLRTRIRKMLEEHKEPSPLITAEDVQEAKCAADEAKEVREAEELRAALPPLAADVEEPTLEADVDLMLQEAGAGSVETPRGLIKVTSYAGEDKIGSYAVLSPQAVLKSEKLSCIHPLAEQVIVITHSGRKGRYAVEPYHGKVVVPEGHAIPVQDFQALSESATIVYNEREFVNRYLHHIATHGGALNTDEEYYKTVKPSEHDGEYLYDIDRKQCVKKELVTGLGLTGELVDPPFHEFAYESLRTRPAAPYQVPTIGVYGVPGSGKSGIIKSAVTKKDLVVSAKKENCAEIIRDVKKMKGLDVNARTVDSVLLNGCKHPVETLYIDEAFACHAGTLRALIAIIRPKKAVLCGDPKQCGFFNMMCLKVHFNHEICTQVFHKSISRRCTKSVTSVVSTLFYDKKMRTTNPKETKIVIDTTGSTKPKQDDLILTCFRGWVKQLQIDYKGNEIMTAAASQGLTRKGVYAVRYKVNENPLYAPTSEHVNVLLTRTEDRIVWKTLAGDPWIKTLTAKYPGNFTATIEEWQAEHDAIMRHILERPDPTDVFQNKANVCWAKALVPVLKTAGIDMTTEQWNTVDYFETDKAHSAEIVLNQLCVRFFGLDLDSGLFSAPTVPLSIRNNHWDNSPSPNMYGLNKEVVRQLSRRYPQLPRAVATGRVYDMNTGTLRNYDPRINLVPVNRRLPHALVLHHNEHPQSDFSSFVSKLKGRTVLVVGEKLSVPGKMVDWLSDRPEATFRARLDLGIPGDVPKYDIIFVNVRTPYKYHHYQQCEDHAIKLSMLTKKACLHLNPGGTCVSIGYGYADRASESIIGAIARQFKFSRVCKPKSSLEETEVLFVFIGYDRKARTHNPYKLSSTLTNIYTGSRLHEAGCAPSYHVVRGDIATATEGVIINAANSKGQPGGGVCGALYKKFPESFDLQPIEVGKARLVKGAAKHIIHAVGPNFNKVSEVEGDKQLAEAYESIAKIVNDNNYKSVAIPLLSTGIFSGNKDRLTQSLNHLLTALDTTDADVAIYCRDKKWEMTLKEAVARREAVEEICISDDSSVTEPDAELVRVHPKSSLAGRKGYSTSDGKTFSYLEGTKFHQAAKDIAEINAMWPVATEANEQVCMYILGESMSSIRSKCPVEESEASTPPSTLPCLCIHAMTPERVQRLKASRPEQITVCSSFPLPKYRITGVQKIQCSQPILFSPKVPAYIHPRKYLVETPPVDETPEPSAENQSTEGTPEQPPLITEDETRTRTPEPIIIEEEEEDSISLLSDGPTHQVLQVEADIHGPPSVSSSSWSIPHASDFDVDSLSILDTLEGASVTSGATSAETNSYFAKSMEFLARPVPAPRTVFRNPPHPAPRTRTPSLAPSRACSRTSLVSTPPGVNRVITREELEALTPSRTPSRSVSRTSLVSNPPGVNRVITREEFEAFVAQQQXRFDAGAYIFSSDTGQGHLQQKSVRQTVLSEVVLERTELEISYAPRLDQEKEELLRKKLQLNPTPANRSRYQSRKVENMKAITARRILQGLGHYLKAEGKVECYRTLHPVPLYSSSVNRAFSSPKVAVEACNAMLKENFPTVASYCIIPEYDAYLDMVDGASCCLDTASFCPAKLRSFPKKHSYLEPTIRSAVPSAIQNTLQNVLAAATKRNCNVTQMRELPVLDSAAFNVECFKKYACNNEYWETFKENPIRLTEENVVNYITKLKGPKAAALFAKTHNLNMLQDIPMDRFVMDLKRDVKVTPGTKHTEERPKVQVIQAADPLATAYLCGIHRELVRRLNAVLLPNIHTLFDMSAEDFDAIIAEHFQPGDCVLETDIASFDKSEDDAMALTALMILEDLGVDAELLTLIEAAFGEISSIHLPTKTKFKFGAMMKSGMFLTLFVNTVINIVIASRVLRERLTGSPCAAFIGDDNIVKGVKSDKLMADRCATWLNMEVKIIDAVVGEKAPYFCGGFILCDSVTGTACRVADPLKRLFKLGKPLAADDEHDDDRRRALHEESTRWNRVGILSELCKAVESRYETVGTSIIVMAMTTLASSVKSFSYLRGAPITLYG

Turning to `CC1=CC(C)(C)Nc2c(C(=O)NC/C=C/S(C)(=O)=O)cccc21`, the selectivity ratio was 7 in data set [1]; above 22 in [3]; above 9 in data set [7]; above 4 in data set [11]; above 5 in data set [14]. For the same compound, the CC50 in data set [2] was 27 µM; in [4], above 25 µM; in [5], 30 µM; in data set [8], 19.6 µM. Also, the EC50 in data set [6] stood at 1.4 µM; in [9], 5 µM; in data set [10] it was 5 µM; in [12] it was 2 µM; in [13] it was 6 µM.
As to `CC1=CC(C)(C)Nc2c(C(=O)N[C@H](/C=C/S(C)(=O)=O)Cc3ccccc3)cccc21`, the CC50 in data set [2] was above 50 µM; in data set [8], above 38 µM. Further, the results for the selectivity ratio in [7] and in data set [14] were above 2 and above 4, respectively. In addition, the EC50 turned out to be 13 µM in data set [10] and 17 µM in data set [12].
In the case of `C[C@@H]1CC(C)(C)Nc2c(C(=O)N[C@@H](C)/C=C/S(C)(=O)=O)cccc21`, the CC50 in data set [2] and in [8] was above 25 µM throughout. In addition, the values for the inhibition result in data set [15], in [16] and in data set [17] were “Dose-dependent effect”, 100% and 71%, respectively. Also, the selectivity ratio in data set [7] was above 7.5; in data set [14] it was above 7. The EC50 in data set [10] was determined as 3.7 µM; in data set [12], 3.3 µM.
As to `COC(=O)CCCNC(=O)c1cccc2c1NC(C)(C)C[C@H]2C`, the half-maximal effective concentration (EC50) in data set [18] and in data set [21] was above 30 µM in each case. Moreover, the CC50 in [19] and in data set [20] was above 30 µM in each case.
Turning to `O=C(N[C@H](/C=C/S(=O)(=O)c1ccccc1)Cc1ccccc1)c1cccc2cccnc12`, the half-maximal cytotoxic concentration (CC50) in [2] is 46 µM; in [8] it was 16 µM. The figures for the selectivity ratio in [7] and in [14] were 1 and above 2, respectively. The values for the EC50 in data set [10] and in [12] were 19 µM and 17 µM, respectively.
Take `COC(=O)/C=C/CNC(=O)c1cccc2c1NCCC2`: the EC50 in [18] was 18 µM; in data set [21], above 30 µM. The CC50 in data set [19] and in data set [20] was above 30 µM in each case. For the same compound, the selectivity ratio in data set [22] was above 2.
As for `C[C@@H]1CC(C)(C)Nc2c(C(=O)NC/C=C/S(C)(=O)=O)cccc21`, the selectivity ratio is above 12 in [1]; above 19 in data set [3]; above 18 in [7]; 6 in data set [11]; above 12 in data set [14]. In addition, the CC50 in [2] was above 25 µM; in [4] it was 48 µM; in data set [5] it was 30 µM; in data set [8], above 25 µM. In addition, the EC50 in [6] came out at 1.6 µM; in data set [9], 2.4 µM; in [10], 2 µM; in data set [12], 1.4 µM; in [13] it was 8 µM. For the same compound, the values for the inhibition result in [15], in data set [16] and in data set [17] were “Dose-dependent effect”, 100% and 39%, respectively.
Regarding `COC(=O)CCCNC(=O)c1cccc2c1NCCC2`, the EC50 in data set [18] and in [21] was above 30 µM each time. Also, the CC50 in data set [19] and in data set [20] was above 30 µM throughout.
As to `COC(=O)/C=C/CNC(=O)c1cccc2c1NC(C)(C)C[C@H]2C`, the CC50 in [2] is above 25 µM; in data set [19] it was above 30 µM; in data set [8], 11 µM; in data set [20], above 30 µM. Besides, the EC50 in data set [18] is 1.2 µM; in data set [10] it was 22 µM; in data set [12], above 25 µM; in [21] it was 8.2 µM. Moreover, the selectivity ratio is above 4 in data set [23], above 26 in data set [22] and above 1 in data set [14].
With `C[C@@H]1CC(C)(C)Nc2c(C(=O)N[C@H](/C=C/S(C)(=O)=O)Cc3ccccc3)cccc21`, the CC50 in [2] and in [8] was above 50 µM each time. The selectivity ratio was above 5.4 in data set [7] and above 4 in [14]. The concentration giving a half-maximal response (EC50) in [10] worked out at 13 µM; in data set [12], 9.3 µM.
Take `CN1CCN(C)/C(=N\c2ccc([N+](=O)[O-])cc2C(=O)Nc2ccccc2)C1`: the CC50 in data set [2] was above 2.5 µM; in data set [8], above 2.25 µM. Besides, the results for the selectivity ratio in data set [7] and in [14] were above 250 and above 125, respectively. In addition, the EC50 in [10] came out at 0.02 µM; in data set [12] it was 0.01 µM.
Take `CC1=CC(C)(C)Nc2c(C(=O)N[C@@H](C)/C=C/S(C)(=O)=O)cccc21`: the CC50 in [2], in data set [4] and in data set [8] was above 25 µM throughout. Also, the inhibition result in data set [15] was “Dose-dependent effect”; in data set [16] it was 100%; in data set [17], 59%. Moreover, the selectivity ratio was above 5 in data set [7], above 9.7 in data set [11] and above 7.3 in data set [14]. Moreover, the EC50 is 3.4 µM in data set [10], 4.5 µM in data set [12] and 2.7 µM in [13].
With `COC(=O)/C=C/CNC(=O)c1c[nH]c2ccc(Br)cc12`, the CC50 in data set [2] is above 25 µM; in data set [8], 12 µM. In addition, the selectivity ratio in [7] is 4; in [14] it was above 2. Further, the EC50 came out at 11 µM in [10] and 3 µM in [12].
As to `COC(=O)/C=C/CNC(=O)c1cccc2c1NC(C)(C)C=C2C`, the EC50 is 0.6 µM in data set [18], above 25 µM in data set [10], 4.5 µM in data set [12] and 6.5 µM in [21]. In addition, the figures for the selectivity ratio in data set [7], in [23] and in data set [22] were 1.5, above 5 and above 55, respectively. Moreover, the half-maximal cytotoxic concentration (CC50) in [19] is 6.7 µM; in data set [8] it was 18.1 µM; in [20] it was above 30 µM.
Consider `COC(=O)/C=C/CNC(=O)c1cc(C)cc2c1NC(C)(C)C=C2C`, for which the values for the half-maximal effective concentration (EC50) in [18] and in data set [21] were 8.7 µM and 8.6 µM, respectively. In addition, the CC50 in [19] and in data set [20] was above 30 µM each time. The selectivity ratio in data set [23] is above 3.5; in data set [22], above 4.
In the case of `COC(=O)CCCNC(=O)c1cc(C)cc2c1NC(C)(C)C=C2C`, the EC50 in data set [18] and in data set [21] was above 30 µM in each case. Further, the CC50 in data set [19] and in data set [20] was above 30 µM each time.
Turning to `COC(=O)CCCNC(=O)c1cccc2c1NC(C)(C)C=C2C`, the EC50 in data set [18] and in data set [21] was above 30 µM each time. Also, the CC50 in data set [19] and in data set [20] was above 30 µM in each case.

Broadly, the CC50 is the concentration giving 50% cytotoxicity. Usually EC50 stands for the midpoint of the concentration-response curve. The inhibition is the change of the read-out against control, counted positive when it falls.
